Assay [1] is described as follows: OD615 S. cerevisiae growth inhibition, permissive medium, pilot counter-assay, permissive growth control for S. cerevisiae lifespan shortening project (AID 705;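 active = growth inhibition above 25% in both replicates, a cutoff set 3 SD above the mean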). The note with it: OD615, 24 h, at 10 µM, hits give high values. The gist of the method: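 System: engineered DeaD yeast; Medium: permissive raffinose/galactose medium; Compound dosing: 10 µM single dose, 0.25% DMSO; Incubation: 4 h cell pre-growth, 24 h exposure at 30 °C; Technique: OD at 615 nm; Evaluation: growth inhibition from lowered OD615 after 24 h.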

Assay [2] is described as follows: Restrictive medium S. cerevisiae growth inhibition, OD615, pilot screen of yeast lifespan reduction project, restrictive growth control (AID 706;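 active = growth inhibition above a set limit, 3 SD over mean compound inhibition, in both replicates, cut at about 43% in these data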;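 note: modified DeaD lifespan yeast strain shifted to restrictive glucose medium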). Conditions: OD615, 48 h, at 10 µM, hits give high values. The essentials: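 Material: modified S. cerevisiae; buffer or medium: CSMM-D glucose medium; doses: one concentration, 10 µM final, 0.25% DMSO; incubation: 48 h compound exposure at 30 °C; detection: optical density at 615 nm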

Assay [3] can be described thus: viability gain of MRP-1-high H69AR cells under doxorubicin, pilot screen, MRP-1 activator project, CellTiter-Glo, duplicate (AID 807).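 Note: compound pretreatment 18-22 h then 72 h combined with doxorubicin; 0% = doxorubicin alone and 100% = vehicle without doxorubicin.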 The note with it: H69AR viability with doxorubicin, CellTiter-Glo luminescence; at 10 µM; hits give high values.
The nature of assay [4]: growth suppression of beta-catenin knockout HCT116, pilot screen, human colon tumor cells (AID 823;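 active = cell viability at or below a set limit in both duplicate runs, the limit being the all-compound median minus 4 SD, cut at about 23% in these data, passing the limit was not always enough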;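 note: 0% = wells killed by 20 µM Hyamine and 100% = untreated DMSO cell wells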). Conditions: CellTiter-Glo, 60 h, at 10 µM, hits give low values.
The nature of assay [5]: growth suppression of PTEN-deleted HCT116, pilot screen, cell-based, HCT116 clonal line, CellTiter-Glo (AID 824;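 active = viability at or below 27.92% in each of two runs, the all-compound median minus 4 SD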;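 note: 0% = 20 µM Hyamine control and 100% = vehicle cell control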). Conditions: 60 h, at 10 µM, hits give low values.
The nature of assay [6]: inhibitors of the yeast RAM network, pilot screen, dse1pr::URA3 reporter, 5-FOA selection (AID 869;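 active = inhibition over a set limit, the all-compound mean plus 3 SD, in both replicate runs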;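 note: 0% = DMSO wells with no growth and 100% = 10 µM 1-NA-PP1 with full growth; RAM network block rescues cells from 5-FOA so hits raise OD615 growth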). The note with it: S. cerevisiae dse1pr::URA3 5-FOA growth, OD615, 2 d; at 10 µM; hits give high values; strain carries analog-sensitive mutant Cbk1 kinase.
Assay [7] in a line: RAM signaling pathway blockade in yeast – S. cerevisiae, Pdr1DBD-CYC8 efflux-inhibited sensitized strain, primary screen (AID 1298;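 active = RAM network inhibition above 8.4% in each of two replicates, 3 SD over the compound average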;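 note: 0% = DMSO untreated cells without growth and 100% = 10 µM 1-NA-PP1 full growth; higher means more yeast growth rescued from 5-FOA killing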). Conditions: S. cerevisiae cbk1-as DSE1-URA3 strain, 5-FOA growth OD615, 2 d; at 50 µM; hits give high values.

Values without a mark were called inactive. Inconclusive results are not listed. Activity calls are given as the source filed them.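 Rule for the calls, unless noted: active = viability increase at or above a cutoff of the median across tested compounds plus 3 SD (cut at about 8.5% in these data, passing the limit was not always enough); inconclusive = some gains above the cutoff, reason not given; inactive = the rest.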

Regarding `CCCCn1c(C(C)NC(=O)COC)nc2ccccc21` (centres undefined), the growth inhibition in assay [1] is -3.38%; in assay [2], 1.68%. Further, the viability increase in assay [3] was -0.01%. The viability in assay [4] is 91.4%; in assay [5], 101%. Moreover, the inhibition in assay [6] is 1.94%. For the same molecule, the RAM network inhibition in assay [7] was 0.2%.
As for `Cc1cc(NC(=O)c2cc(-c3cccs3)nc3ccccc23)no1`, the growth inhibition in assay [1] is 3.04%; in assay [2], -5.12%. In assay [3], the viability increase was -6.62%. In addition, the viability is 29.3% in assay [4] and 30.9% in assay [5]. The inhibition in assay [6] was 2.11%. In addition, in assay [7], the RAM network inhibition is 8.27%.
With `CCC(C)(C(=O)NC1CCCCC1)N(C(=O)C1CCC(=O)N1)c1ccc(C)cc1` (centres undefined), the growth inhibition was 2.44% in assay [1] and -4.21% in assay [2]. For the same molecule, the viability increase in assay [3] is -1.97%. Besides, the figures for the viability in assay [4] and in assay [5] were 98.7% and 92.1%, respectively. Also, the inhibition in assay [6] was 1.71%. In addition, the RAM network inhibition in assay [7] was 1.9%.
Take `Nc1nc(Nc2ccccc2Br)nc(C(F)(F)F)n1`: the results for the growth inhibition in assay [1] and in assay [2] were -3.56% and 4.02%, respectively. For the same molecule, the viability increase in assay [3] is 0.23%. Also, the viability in assay [4] is 104%; in assay [5], 93.4%. Moreover, in assay [6], the inhibition was 1.84%. Also, the RAM network inhibition in assay [7] is 0.72%.
With `Cc1cccc(NC(=O)NCCN2C(=O)C3C4C=CC(C4)C3C2=O)c1` (centres undefined), the growth inhibition in assay [1] is -11.4%; in assay [2] it was 8.84%. For the same molecule, the viability increase in assay [3] is -1.25%. The viability in assay [4] was 104%; in assay [5], 96.4%. The inhibition in assay [6] was 1.83%. Besides, in assay [7], the RAM network inhibition is 0.37%.
With `O=C(Cn1c(=O)n(-c2ccccc2)c(=O)n1CC(=O)N1CCCCC1)N1CCCCC1`, the figures for the growth inhibition in assay [1] and in assay [2] were -8.76% and -2.77%, respectively. Also, the viability increase in assay [3] is -0.69%. Besides, the viability in assay [4] is 107%; in assay [5] it was 96.4%. Further, the inhibition in assay [6] is 0.495%. For the same molecule, in assay [7], the RAM network inhibition is 0.57%.
With `O=C1C2=C(SCCS2)C(=O)N1CCCO`, the growth inhibition in assay [1] was -1.38%; in assay [2], -3.45%. The viability increase in assay [3] is 0.11%. The viability in assay [4] was 98.9%; in assay [5], 97.9%. Moreover, the inhibition in assay [6] was -0.095%. Further, the RAM network inhibition in assay [7] is 3.67%.
With `C=CCn1c(CCCNC(=O)CCC)nc2ccccc21`, the growth inhibition in assay [1] was 2%; in assay [2], 0.97%. In assay [3], the viability increase was -0.01%. In addition, the viability in assay [4] was 99.4%; in assay [5], 103%. In assay [6], the inhibition was -0.095%. The RAM network inhibition in assay [7] was 4.24%.
For `Cn1c(SCC(=O)N2CCCCCC2)nc2c([nH]c3ccccc32)c1=O`, the growth inhibition was -14.3% in assay [1] and -27.8% in assay [2]. Further, the viability increase in assay [3] was -5.85%. The viability in assay [4] is 89%; in assay [5], 86.7%. The inhibition in assay [6] was 3.46%. In addition, in assay [7], the RAM network inhibition was 8.37%.
On to `CC(C)C(NS(=O)(=O)c1ccc2c3c(cccc13)C(=O)N2)C(=O)O` (centres undefined), for which the values for the growth inhibition in assay [1] and in assay [2] were -4.62% and -4.4%, respectively. The viability increase in assay [3] is -0.28%. The viability was 97% in assay [4] and 93.6% in assay [5]. Also, the inhibition in assay [6] was 1.71%. For the same molecule, in assay [7], the RAM network inhibition was 3.8%.
`O=C(Cn1cnc2c(nnn2-c2ccccc2)c1=O)N1CCCc2ccccc21`: the growth inhibition is -10% in assay [1] and -10.4% in assay [2]. Further, in assay [3], the viability increase is 0.06%. For the same molecule, the viability in assay [4] and in assay [5] was 101% each time. Moreover, the inhibition in assay [6] was 1.55%. Further, the RAM network inhibition in assay [7] is 5.32%.
With `CC(=O)Oc1ccc(N2C(=O)C3C(C2=O)C2(C)C=CC3(C)O2)cc1` (centres undefined), the results for the growth inhibition in assay [1] and in assay [2] were 95.1% (active) and 100% (active), respectively. Also, the viability increase in assay [3] is -1.26%. In addition, the viability in assay [4] is 99%; in assay [5], 98.4%. In assay [6], the inhibition was 2.16%. In addition, in assay [7], the RAM network inhibition was 0.09%.
For the molecule `CC1(C)CC(=O)C2=C(C1)Nc1ccccc1NC2c1ccccn1` (centres undefined), the growth inhibition in assay [1] was 11.4%; in assay [2], 3.1%. For the same molecule, in assay [3], the viability increase is -3.1%. In addition, the viability is 100% in assay [4] and 95.4% in assay [5]. For the same molecule, the inhibition in assay [6] was 0.245%. Besides, the RAM network inhibition in assay [7] was 3.12%.
Consider `CCc1c(C)nc(SCC(=O)Nc2ccc(Br)cc2)[nH]c1=O`, for which the growth inhibition is -11.9% in assay [1] and 0.39% in assay [2]. Also, the viability increase in assay [3] was 1.64%. Further, the viability in assay [4] was 98.3%; in assay [5] it was 103%. For the same molecule, the inhibition in assay [6] is 1.89%. In assay [7], the RAM network inhibition was 3.9%.
Consider `Cc1cc(-c2ccco2)n(CC(=O)NCCCc2ccccc2)n1`, for which the growth inhibition was -13.3% in assay [1] and -2.17% in assay [2]. The viability increase in assay [3] was -1.48%. Also, the viability in assay [4] was 100%; in assay [5], 97%. Besides, the inhibition in assay [6] was 0.905%. In assay [7], the RAM network inhibition is -0.37%.
On to `COC(=O)c1c(-c2cccc(OC)c2)csc1N`, for which the growth inhibition was -8.46% in assay [1] and 1.4% in assay [2]. For the same molecule, the viability increase in assay [3] is -4.63%. Further, the viability in assay [4] was 103%; in assay [5], 100%. Further, the inhibition in assay [6] was 1.37%. For the same molecule, the RAM network inhibition in assay [7] is 0.9%.
For the molecule `Cc1cnc(C(=O)OCC(=O)Nc2cccc(Cl)c2)cn1`, the figures for the growth inhibition in assay [1] and in assay [2] were -0.055% and 1.48%, respectively. Besides, in assay [3], the viability increase was -3.1%. Also, the viability in assay [4] is 92.5%; in assay [5], 92.3%. Besides, in assay [6], the inhibition is 0.405%. The RAM network inhibition in assay [7] is 0.67%.
